According to ChEMBL document CHEMBL4396883, “Discovery of CDK5 Inhibitors through Structure-Guided Approach” (ACS Med Chem Lett, 2019):
Calls of active or inactive are those of the source. The calls are words filed in the database; no cut-off is given here.

Assays:
[1] = target: Cyclin-dependent kinase 5 (Homo sapiens) (UniProt Q00535); test: Inhibition of CDK5 in human MV4-11 cells assessed as increase in p27KIP1 level at 5 to 10 uM measured after 24 hrs incubation by Western blot analysis; assay type: cell-based
Cyclin-dependent kinase 5 (Homo sapiens), sequence (Q00535 whole entry, looked up): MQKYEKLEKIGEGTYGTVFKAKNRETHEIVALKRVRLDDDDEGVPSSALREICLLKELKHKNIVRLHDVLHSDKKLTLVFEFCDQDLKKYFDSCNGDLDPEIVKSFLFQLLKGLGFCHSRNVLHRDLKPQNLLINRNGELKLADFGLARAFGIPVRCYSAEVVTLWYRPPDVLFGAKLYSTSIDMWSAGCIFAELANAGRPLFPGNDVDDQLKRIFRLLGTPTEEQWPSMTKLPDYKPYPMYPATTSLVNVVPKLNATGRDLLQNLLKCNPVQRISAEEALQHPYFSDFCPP
Procedure, shortened: (§1)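 Cells treated for 24 h; lysates immunoblotted for pAkt (S473), pRB (S780), cyclin D1, p27KIP1, and cleaved caspase 3 and 7 (MOLM-13); at least two independent repeats.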

[2] = target: Cyclin-dependent kinase 5 (Homo sapiens) (UniProt Q00535); test: Inhibition of CDK5 in human MOLM13 cells assessed as increase in p27KIP1 level at 5 to 10 uM measured after 24 hrs incubation by Western blot analysis; assay type: cell-based; procedure, shortened: as §1
[3] = target: Cyclin-dependent kinase 5 (Homo sapiens) (UniProt Q00535); test: Inhibition of CDK5 in human MV4-11 cells assessed as decrease in cyclin D1 level at 5 to 10 uM measured after 24 hrs incubation by Western blot analysis; assay type: cell-based; procedure, shortened: as §1
[4] = target: Cyclin-dependent kinase 5 (Homo sapiens) (UniProt Q00535); test: Inhibition of CDK5 in human MOLM13 cells assessed as decrease in cyclin D1 level at 5 to 10 uM measured after 24 hrs incubation by Western blot analysis; assay type: cell-based; procedure, shortened: as §1
[5] = target: Cyclin-dependent kinase 5/CDK5 activator 1 (Homo sapiens, UniProt Q00535+Q15078); test: Inhibition of recombinant full length N-terminal GST tagged human CDK5/p25 expressed in baculovirus infected sf9 cells using histone H1 as substrate at 10 uM measured after 60 mins in presence of ATP by ADP-Glo kinase assay relative to control
Cyclin-dependent kinase 5/CDK5 activator 1 (Homo sapiens, UniProt Q00535+Q15078), sequence (Q00535 whole entry): as the sequence (Q00535 whole entry, looked up) above
Cyclin-dependent kinase 5/CDK5 activator 1 (Homo sapiens, UniProt Q00535+Q15078), sequence (Q15078 99-307 partner limits assumed): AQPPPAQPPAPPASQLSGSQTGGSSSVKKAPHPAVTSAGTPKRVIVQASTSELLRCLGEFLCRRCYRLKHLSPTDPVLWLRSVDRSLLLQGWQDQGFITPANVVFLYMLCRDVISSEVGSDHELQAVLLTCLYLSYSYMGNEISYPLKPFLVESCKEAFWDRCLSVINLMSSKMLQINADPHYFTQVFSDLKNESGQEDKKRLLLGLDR

CDK2/Cyclin A2 = CDK2/Cyclin A2 (Homo sapiens, UniProt P24941); test: Inhibition of recombinant full length N-terminal GST tagged human CDK2/CyclinA expressed in baculovirus infected sf9 cells using histone H1 as substrate measured after 30 mins in presence of ATP by ADP-Glo kinase assay
Procedure, shortened: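 CDK2/cyclin A kinase inhibition; Ki values from the average of at least two experiments.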

[6] = target: Cyclin-dependent kinase 5/CDK5 activator 1 (Homo sapiens, UniProt Q00535); test: Inhibition of recombinant full length N-terminal GST tagged human CDK5/p25 expressed in baculovirus infected sf9 cells using histone H1 as substrate measured after 60 mins in presence of ATP by ADP-Glo kinase assay; assay type: cell-based
Cyclin-dependent kinase 5/CDK5 activator 1 (Homo sapiens, UniProt Q00535), sequence (Q00535 whole entry): as the sequence (Q00535 whole entry, looked up) above
Cyclin-dependent kinase 5/CDK5 activator 1 (Homo sapiens, UniProt Q00535), sequence (Q15078 whole entry, further chain): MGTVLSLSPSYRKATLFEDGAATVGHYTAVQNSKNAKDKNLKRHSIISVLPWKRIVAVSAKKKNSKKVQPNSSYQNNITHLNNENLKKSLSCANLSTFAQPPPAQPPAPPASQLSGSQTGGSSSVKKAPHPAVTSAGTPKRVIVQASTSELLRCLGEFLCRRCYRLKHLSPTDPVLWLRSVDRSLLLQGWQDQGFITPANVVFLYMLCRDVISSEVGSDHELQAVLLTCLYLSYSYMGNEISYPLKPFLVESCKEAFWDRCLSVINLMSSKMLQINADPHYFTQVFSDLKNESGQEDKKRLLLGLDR

[7] = target: Cyclin-dependent kinase 1/cyclin B1 (Homo sapiens, UniProt P06493); test: Inhibition of CDK1/CyclinB1 (unknown origin) using histone H1 (GGGPATPKKAKKL) as substrate incubated for 80 mins in presence of ATP by ADP-Glo kinase assay; assay type: protein-complex assay
[8] = target: Cyclin-dependent kinase 4/cyclin D1 (Homo sapiens, UniProt P11802); test: Inhibition of human recombinant N-terminal GST-tagged CDK4 (S4-E303 residues)/Cyclin D1 (Q4-I295 residues) expressed in sf9 cells using RB-CTF as substrate incubated for 90 mins in presence of ATP by ADP-Glo kinase assay
Cyclin-dependent kinase 4/cyclin D1, sequence (P11802 whole entry, the tested form may be a part): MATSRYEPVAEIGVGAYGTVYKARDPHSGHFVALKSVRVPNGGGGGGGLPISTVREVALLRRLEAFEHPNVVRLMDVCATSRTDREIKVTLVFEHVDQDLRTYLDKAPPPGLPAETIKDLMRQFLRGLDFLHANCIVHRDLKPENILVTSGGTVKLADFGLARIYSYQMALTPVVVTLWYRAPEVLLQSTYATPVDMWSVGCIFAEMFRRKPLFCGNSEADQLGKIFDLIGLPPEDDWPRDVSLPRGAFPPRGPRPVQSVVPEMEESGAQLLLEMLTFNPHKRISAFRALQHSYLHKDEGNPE
Cyclin-dependent kinase 4/cyclin D1, sequence (P24385 whole entry, further chain, the tested form may be a part): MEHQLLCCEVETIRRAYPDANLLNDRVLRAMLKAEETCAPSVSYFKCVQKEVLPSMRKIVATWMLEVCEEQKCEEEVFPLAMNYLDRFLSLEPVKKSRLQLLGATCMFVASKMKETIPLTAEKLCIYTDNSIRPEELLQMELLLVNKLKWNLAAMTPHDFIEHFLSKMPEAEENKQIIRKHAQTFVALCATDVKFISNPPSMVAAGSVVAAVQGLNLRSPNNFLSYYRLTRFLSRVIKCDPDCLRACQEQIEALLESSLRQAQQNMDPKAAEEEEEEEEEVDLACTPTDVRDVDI

CDK6/cyclin D3 = CDK6/cyclin D3 (Homo sapiens, UniProt Q00534); test: Inhibition of human recombinant N-terminal GST-tagged CDK6 (M1-A326 residues) and His6 tagged Cyclin D3 (M1-L292 residues) expressed in sf9 cells using histone H1 (GGGPATPKKAKKL) as substrate incubated for 60 mins in presence of ATP by ADP-Glo kinase assay
CDK6/cyclin D3, sequence (P30281 whole entry, the tested form may be a part): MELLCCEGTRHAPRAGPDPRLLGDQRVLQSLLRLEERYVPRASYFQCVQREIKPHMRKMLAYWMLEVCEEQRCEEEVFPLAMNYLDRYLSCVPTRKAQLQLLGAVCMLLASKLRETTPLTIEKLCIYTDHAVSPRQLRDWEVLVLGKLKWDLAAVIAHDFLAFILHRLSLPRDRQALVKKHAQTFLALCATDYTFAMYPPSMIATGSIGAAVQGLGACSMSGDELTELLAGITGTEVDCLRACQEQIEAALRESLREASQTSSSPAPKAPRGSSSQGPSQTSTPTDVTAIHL
CDK6/cyclin D3, sequence (Q00534 whole entry, the tested form may be a part): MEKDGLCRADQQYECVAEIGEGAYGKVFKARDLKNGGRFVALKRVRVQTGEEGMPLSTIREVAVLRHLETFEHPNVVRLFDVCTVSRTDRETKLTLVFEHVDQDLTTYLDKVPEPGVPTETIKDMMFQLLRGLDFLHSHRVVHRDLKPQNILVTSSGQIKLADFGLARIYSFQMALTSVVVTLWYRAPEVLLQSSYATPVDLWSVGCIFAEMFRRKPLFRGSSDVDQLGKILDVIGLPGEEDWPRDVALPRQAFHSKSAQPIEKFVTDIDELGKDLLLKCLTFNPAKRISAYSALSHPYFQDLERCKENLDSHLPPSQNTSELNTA

CDK9/cyclin T1 = CDK9/cyclin T1 (Homo sapiens, UniProt P50750); test: Inhibition of human recombinant full length N-terminal GST His6 fused CDK9 (M1 to F372 residues/ N-terminal His6 tagged Cyclin T1 (M1 to K726 residues) expressed in sf9 cells using RBER-IRStide as substrate incubated for 90 mins in presence of ATP by ADP-Glo kinase assay
CDK9/cyclin T1, sequence (O60563 whole entry, the tested form may be a part): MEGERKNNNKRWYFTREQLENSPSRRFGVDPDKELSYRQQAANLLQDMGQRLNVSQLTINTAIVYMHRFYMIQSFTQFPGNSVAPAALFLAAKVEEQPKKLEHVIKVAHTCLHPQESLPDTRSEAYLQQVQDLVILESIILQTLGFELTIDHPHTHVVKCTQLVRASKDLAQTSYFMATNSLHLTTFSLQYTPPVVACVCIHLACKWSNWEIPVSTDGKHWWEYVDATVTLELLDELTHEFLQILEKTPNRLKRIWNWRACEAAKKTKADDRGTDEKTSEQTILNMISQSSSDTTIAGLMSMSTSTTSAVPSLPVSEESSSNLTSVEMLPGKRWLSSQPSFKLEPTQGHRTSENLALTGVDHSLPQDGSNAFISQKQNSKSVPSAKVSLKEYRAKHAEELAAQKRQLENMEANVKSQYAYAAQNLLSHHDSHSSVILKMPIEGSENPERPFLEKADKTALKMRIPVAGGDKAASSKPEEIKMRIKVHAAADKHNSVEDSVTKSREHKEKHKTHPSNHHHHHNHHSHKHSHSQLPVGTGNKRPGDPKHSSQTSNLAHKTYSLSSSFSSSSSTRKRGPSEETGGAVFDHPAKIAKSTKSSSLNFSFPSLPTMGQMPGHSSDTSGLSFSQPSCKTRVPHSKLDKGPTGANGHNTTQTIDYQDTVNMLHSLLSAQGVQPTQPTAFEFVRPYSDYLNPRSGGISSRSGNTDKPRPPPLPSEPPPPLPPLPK
CDK9/cyclin T1, sequence (P50750 whole entry, the tested form may be a part): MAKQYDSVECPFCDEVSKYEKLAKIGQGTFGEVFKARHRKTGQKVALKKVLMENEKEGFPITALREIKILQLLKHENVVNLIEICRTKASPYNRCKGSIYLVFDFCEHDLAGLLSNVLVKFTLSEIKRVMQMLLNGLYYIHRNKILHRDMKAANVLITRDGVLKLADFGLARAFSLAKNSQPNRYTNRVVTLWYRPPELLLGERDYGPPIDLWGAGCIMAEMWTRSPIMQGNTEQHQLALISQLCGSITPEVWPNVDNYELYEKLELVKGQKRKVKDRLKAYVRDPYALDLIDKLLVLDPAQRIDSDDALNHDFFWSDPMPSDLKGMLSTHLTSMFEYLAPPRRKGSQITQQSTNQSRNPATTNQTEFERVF

[9] = target: Cyclin-dependent kinase 2/cyclin E1 (Homo sapiens, UniProt P24941); test: Inhibition of CDK2/Cyclin E (unknown origin) incubated for 30 to 120 mins in presence of ATP by ADP-Glo kinase assay; assay type: protein-complex assay
CDK7/Cyclin H/MNAT1 = CDK7/Cyclin H/MNAT1 (Homo sapiens, UniProt P50613); test: Inhibition of CDK7/cyclinH/MAT1 (unknown origin) using RBER-IRStide as substrate incubated for 120 mins in presence of ATP by ADP-Glo kinase assay; assay type: protein-complex assay
CDK7/Cyclin H/MNAT1, sequence (P51946 whole entry): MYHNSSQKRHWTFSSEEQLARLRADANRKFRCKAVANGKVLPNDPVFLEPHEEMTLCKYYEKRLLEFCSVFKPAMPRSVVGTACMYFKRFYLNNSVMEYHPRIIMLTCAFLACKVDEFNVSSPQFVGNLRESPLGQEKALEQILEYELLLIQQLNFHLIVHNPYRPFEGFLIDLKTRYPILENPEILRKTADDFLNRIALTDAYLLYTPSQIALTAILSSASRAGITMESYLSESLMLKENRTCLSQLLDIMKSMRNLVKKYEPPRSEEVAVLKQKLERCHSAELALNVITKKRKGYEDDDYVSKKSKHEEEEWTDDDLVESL
CDK7/Cyclin H/MNAT1, sequence (P50613 whole entry): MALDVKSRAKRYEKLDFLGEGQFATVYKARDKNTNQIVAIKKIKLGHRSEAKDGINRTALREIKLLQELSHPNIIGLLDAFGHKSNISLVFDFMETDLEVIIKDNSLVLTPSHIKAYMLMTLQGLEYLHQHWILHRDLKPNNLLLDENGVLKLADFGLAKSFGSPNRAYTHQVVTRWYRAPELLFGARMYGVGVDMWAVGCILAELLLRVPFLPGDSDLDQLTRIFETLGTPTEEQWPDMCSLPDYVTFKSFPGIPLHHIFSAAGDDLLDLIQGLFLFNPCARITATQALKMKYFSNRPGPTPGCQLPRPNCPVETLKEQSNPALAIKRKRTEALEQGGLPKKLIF
CDK7/Cyclin H/MNAT1, sequence (P51948 whole entry, further chain): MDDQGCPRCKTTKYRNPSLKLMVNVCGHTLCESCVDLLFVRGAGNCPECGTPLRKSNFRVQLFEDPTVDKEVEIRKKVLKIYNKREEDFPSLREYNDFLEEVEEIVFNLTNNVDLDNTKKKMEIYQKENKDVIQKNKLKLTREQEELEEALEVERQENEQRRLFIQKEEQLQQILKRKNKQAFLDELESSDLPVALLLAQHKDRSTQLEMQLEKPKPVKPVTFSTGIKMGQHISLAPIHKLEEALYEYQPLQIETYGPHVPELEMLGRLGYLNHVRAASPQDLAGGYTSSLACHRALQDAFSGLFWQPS

MV4-11 = test: Antiproliferative activity against human MV4-11 cells assessed as growth inhibition measured after 72 hrs by resazurin assay; assay type: functional; details: MV4-11, 72 h
Procedure, shortened: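 Leukemia cells exposed to compound for 72 h; viability read by resazurin reduction. GI50 (concentration giving 50% inhibition of proliferation) reported as mean ± SD of three independent experiments.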

MOLM-13 [10] = test: Induction of apoptosis in human MOLM13 cells assessed as late apoptotic cells at 2.5 uM measured after 24 hrs by Annexin V-FITC/PI staining based flow cytometry (reference value: 1.94%); assay type: functional
MOLM-13 [11] = test: Induction of apoptosis in human MOLM13 cells assessed as early apoptotic cells at 10 uM measured after 24 hrs by Annexin V-FITC/PI staining based flow cytometry (reference value: 3.38%); assay type: functional
[12] = target: Cyclin-dependent kinase 5 (Homo sapiens) (UniProt Q00535); test: Inhibition of CDK5 in human MOLM13 cells assessed as increase in caspase3/7 activity at 2.5 to 10 uM measured after 24 hrs by caspase-3/7 glo assay; assay type: cell-based
Procedure, shortened: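 MOLM-13 cells treated 24 h; caspase-3/7 activity measured with […]; at least two independent experiments, values given as mean.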

[13] = target: Cyclin-dependent kinase 5 (Homo sapiens) (UniProt Q00535); test: Inhibition of CDK5 in human MOLM13 cells assessed as decrease in phosphorylated RB protein level at 5 to 10 uM measured after 24 hrs incubation by Western blot analysis; assay type: cell-based; procedure, shortened: as §1
[14] = target: Cyclin-dependent kinase 5 (Homo sapiens) (UniProt Q00535); test: Inhibition of CDK5 in human MOLM13 cells assessed as decrease in phosphorylated Akt protein level at 5 to 10 uM measured after 24 hrs incubation by Western blot analysis; assay type: cell-based; procedure, shortened: as §1
[15] = target: Cyclin-dependent kinase 5 (Homo sapiens) (UniProt Q00535); test: Inhibition of CDK5 in human MV4-11 cells assessed as decrease in phosphorylated Akt protein level at 5 to 10 uM measured after 24 hrs incubation by Western blot analysis; assay type: cell-based; procedure, shortened: as §1
[16] = target: Cyclin-dependent kinase 5 (Homo sapiens) (UniProt Q00535); test: Inhibition of CDK5 in human MV4-11 cells assessed as decrease in phosphorylated RB protein level at 5 to 10 uM measured after 24 hrs incubation by Western blot analysis; assay type: cell-based; procedure, shortened: as §1
[17] = target: Cyclin-dependent kinase 5 (Homo sapiens) (UniProt Q00535); test: Inhibition of CDK5 in human MV4-11 cells assessed as decrease in FAK phosphorylation at S732 measured after 24 hrs by Western blot analysis; assay type: cell-based
Procedure, shortened: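 MV4-11 AML cells incubated 24 h with compound across a concentration series; cellular CDK5 activity followed by Western blot of FAK phosphorylation at Ser732.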

[18] = target: Cyclin-dependent kinase 5 (Homo sapiens) (UniProt Q00535); test: Inhibition of CDK5 in human MOLM13 cells assessed as increase in cleaved caspase 3 level at 5 to 10 uM measured after 24 hrs by western blot analysis; assay type: cell-based; procedure, shortened: as §1
[19] = target: Cyclin-dependent kinase 5 (Homo sapiens) (UniProt Q00535); test: Inhibition of CDK5 in human MOLM13 cells assessed as decrease in p21CIP1 level at 5 to 10 uM measured after 24 hrs by western blot analysis; assay type: cell-based
[20] = target: Cyclin-dependent kinase 5 (Homo sapiens) (UniProt Q00535); test: Inhibition of CDK5 in human MV4-11 cells assessed as FAK phosphorylation at S732 at 5 to 10 uM measured after 24 hrs by Western blot analysis

Row | Structure (SMILES) | Activity [1] | Activity [2] | inhibition [3] | inhibition [4] | inhibition [5] | Ki (CDK2/Cyclin A2) | Ki [6] | Ki [7] | Ki [8] | Ki (CDK6/cyclin D3) | Ki (CDK9/cyclin T1) | Ki [9] | Ki (CDK7/Cyclin H/MNAT1) | GI50 (MV4-11) | Activity (MOLM-13 [10]) | Activity (MOLM-13 [11]) | Activity [12] | inhibition [13] | inhibition [14] | inhibition [15] | other results
1 | Cc1cccc(Nc2ncc3c(n2)CCCC3)c1 | Active | Active | Active | Active | 87% | 3320 nM | 800 nM | 2360 nM | > 5000 nM | > 5000 nM | > 5000 nM | > 5000 nM | > 5000 nM | 3290 nM | 2.68% | 30.11% | Active | Active | Active | Active | inhibition [16]: Active; inhibition [17]: Dose-dependent effect; Activity [18]: Active; inhibition [19]: Active; inhibition [20]: inactive
2 | NS(=O)(=O)c1cccc(Nc2ncc3c(n2)CCCC3)c1 | Active | Active | Active | Active | 98% | 270 nM | 160 nM | 2610 nM | > 5000 nM | 3010 nM | 1000 nM | 1000 nM | > 5000 nM | 2550 nM | 3.43% | 18.34% | Active | Active | Active | Active | inhibition [16]: Active; inhibition [17]: Dose-dependent effect; Activity [18]: Active; inhibition [19]: Active; inhibition [20]: inactive
